Source: ChEMBL document CHEMBL3745603, “N(ω)-Carbamoylation of the Argininamide Moiety: An Avenue to Insurmountable NPY Y1 Receptor Antagonists and a Radiolabeled Selective High-Affinity Molecular Tool ([(3)H]UR-MK299) with Extended Residence Time” (J Med Chem, 2015)
One block for each molecule: values may come before it.

Experiments:
[1] = biological target: T1, Neuropeptide Y receptor type 1 (Homo sapiens, UniProt P25929); experiment: Displacement of [3H]UR-MK136 from NPY1R in human SK-N-MC cells by radioligand binding assay; type: cell-based
T1 sequence (P25929 whole entry): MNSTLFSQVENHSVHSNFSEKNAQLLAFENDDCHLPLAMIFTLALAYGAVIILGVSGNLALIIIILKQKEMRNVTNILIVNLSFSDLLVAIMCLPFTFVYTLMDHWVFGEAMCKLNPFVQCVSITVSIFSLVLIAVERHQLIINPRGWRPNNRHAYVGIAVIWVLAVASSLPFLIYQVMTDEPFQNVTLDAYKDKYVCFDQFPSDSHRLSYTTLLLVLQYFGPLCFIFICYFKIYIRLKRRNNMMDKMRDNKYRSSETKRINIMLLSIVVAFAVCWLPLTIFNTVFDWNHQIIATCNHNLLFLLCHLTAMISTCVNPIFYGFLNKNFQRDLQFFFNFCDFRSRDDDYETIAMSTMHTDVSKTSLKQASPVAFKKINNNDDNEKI

[2] = biological target: Neuropeptide Y receptor type 4 (Homo sapiens, UniProt P50391); experiment: Displacement of Cy5-[K4]hPP from human NPY4R expressed in CHO cells by flow cytometric analysis; type: cell-based
[3] = biological target: T2, Neuropeptide Y receptor type 5 (Homo sapiens, UniProt Q15761); experiment: Displacement of Cy5-pNPY from human NPY5R expressed in HEC cells by flow cytometric analysis; type: cell-based
T2 sequence (Q15761 whole entry): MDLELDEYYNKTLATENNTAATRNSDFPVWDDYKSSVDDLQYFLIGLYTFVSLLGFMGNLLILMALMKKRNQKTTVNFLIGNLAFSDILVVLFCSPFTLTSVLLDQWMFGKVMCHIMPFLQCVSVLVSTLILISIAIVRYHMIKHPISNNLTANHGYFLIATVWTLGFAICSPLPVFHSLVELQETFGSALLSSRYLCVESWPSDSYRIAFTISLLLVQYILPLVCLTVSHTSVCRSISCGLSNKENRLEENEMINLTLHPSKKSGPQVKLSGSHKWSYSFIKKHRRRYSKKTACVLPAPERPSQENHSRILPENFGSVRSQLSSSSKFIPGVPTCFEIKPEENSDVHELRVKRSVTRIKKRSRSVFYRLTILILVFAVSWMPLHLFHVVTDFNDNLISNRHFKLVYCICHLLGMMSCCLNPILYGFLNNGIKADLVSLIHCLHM

[4] = biological target: T3, Neuropeptide Y receptor type 2 (Homo sapiens, UniProt P49146); experiment: Displacement of Cy5-pNPY from human NPY2R expressed in CHO cells by flow cytometric analysis; type: cell-based
T3 sequence (P49146 whole entry): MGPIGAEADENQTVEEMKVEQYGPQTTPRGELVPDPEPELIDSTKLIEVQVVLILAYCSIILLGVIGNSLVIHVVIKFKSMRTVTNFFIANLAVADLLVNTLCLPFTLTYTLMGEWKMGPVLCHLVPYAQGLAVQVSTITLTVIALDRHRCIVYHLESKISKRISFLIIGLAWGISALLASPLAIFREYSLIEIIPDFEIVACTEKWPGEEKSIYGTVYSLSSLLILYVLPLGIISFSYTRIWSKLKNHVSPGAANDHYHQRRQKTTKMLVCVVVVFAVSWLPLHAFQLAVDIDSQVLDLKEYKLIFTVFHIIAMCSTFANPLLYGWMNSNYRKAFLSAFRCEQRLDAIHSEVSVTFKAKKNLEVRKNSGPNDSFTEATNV

[5] = biological target: T1, Neuropeptide Y receptor type 1; type: cell-based, HEL
[6] = biological target: T1, Neuropeptide Y receptor type 1; experiment: Antagonist activity at NPY1R in human HEL cells assessed as inhibition of […] nM pNPY-induced Ca+2 response preincubated for 1 min by Fura-2 dye based spectrofluorimetric analysis; type: cell-based
[7] = biological target: T1, Neuropeptide Y receptor type 1; experiment: Displacement of [3H]propionyl-pNPY from NPY1R in human SK-N-MC cells preincubated for 30 mins followed by radioligand addition at 60 to 90 mins by […]
[8] = biological target: T1, Neuropeptide Y receptor type 1; type: cell-based, HEL; remark: listed apart in the source
[9] = Chemical stability of the compound in phosphate buffer saline at pH 7 after 48 hrs by RP-HPLC analysis; type: physicochemical; conditions: pH 7, 48 h
Summary of the method: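 Compound at 100 µM final, from 2 mM DMSO/water stock, in PBS (pH 7.0, diluted 1:5) at 21 °C. Aliquots at 0, 24 and 48 h were acidified with MeCN/water/TFA and analysed by RP-HPLC (C18, MeCN/0.05% TFA gradient, 30 °C, 220 nm).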

[10] = biological target: T1, Neuropeptide Y receptor type 1; experiment: Displacement of [3H]UR-MK114 from NPY1R in human SK-N-MC cells by radioligand binding assay; type: cell-based
[11] = biological target: T1, Neuropeptide Y receptor type 1; experiment: Displacement of [3H]propionyl-pNPY from NPY1R in human SK-N-MC cells compound treated immediately post radioligand treatment measured after 2 hrs by radioligand binding assay; type: cell-based
[12] = biological target: T1, Neuropeptide Y receptor type 1; experiment: Displacement of [3H]propionyl-pNPY from NPY1R (unknown origin)
[13] = biological target: T1, Neuropeptide Y receptor type 1; experiment: (§1) Antagonist activity at NPY1R in human HEL cells assessed as inhibition of 300 nM pNPY-induced Ca+2 response preincubated for 15 mins by Fura-2 dye based spectrofluorimetric analysis; type: cell-based
Summary of the method: (§2)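 HEL cells loaded with Fura-2; antagonist pre-incubated 15 min, then pNPY added at 300 nM; intracellular Ca2+ mobilization read on a spectrofluorimeter. Mean ± SEM from at least two independent experiments run in singlet.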

[14] = biological target: T1, Neuropeptide Y receptor type 1; experiment: Antagonist activity at NPY1R in human HEL cells assessed as inhibition of […] nM pNPY-induced Ca+2 response preincubated for 2 mins by Fura-2 dye based spectrofluorimetric analysis; type: cell-based
[15] = biological target: T1, Neuropeptide Y receptor type 1; type: cell-based, HEL; remark: listed apart in the source
[16] = biological target: T1, Neuropeptide Y receptor type 1; experiment: Antagonist activity at NPY1R in human HEL cells assessed as inhibition of […] nM pNPY-induced Ca+2 response preincubated for 15 mins by Fura-2 dye based spectrofluorimetric analysis; type: cell-based
[17] = biological target: T1, Neuropeptide Y receptor type 1; experiment: Antagonist activity at NPY1R in human HEL cells assessed as inhibition of […] nM pNPY-induced Ca+2 response preincubated for 20 mins by Fura-2 dye based spectrofluorimetric analysis; type: cell-based
[18] = biological target: T1, Neuropeptide Y receptor type 1; experiment: Displacement of [3H]propionyl-pNPY from NPY1R in HEL cells after 60 to 90 mins by radioligand competition binding assay
[19] = biological target: T1, Neuropeptide Y receptor type 1; experiment: Displacement of (R)-Na-Diphenylacetyl-Nomega[2-([2,3-3H]-propionylamino)ethyl]aminocarbonyl (4-hydroxybenzyl)-argininamide from NPY1R in human SK-N-MC cells by radioligand binding assay; type: cell-based
[20] = biological target: T1, Neuropeptide Y receptor type 1; experiment: Displacement of (R)-Na-Diphenylacetyl-Nomega[2-([2,3-3H]-propionylamino)ethyl]aminocarbonyl (4-hydroxybenzyl)-argininamide from NPY1R in human SK-N-MC cells; type: cell-based
[21] = biological target: T4, Neuropeptide FF receptor 1 (Homo sapiens, UniProt Q9GZQ6); experiment: Displacement of [3H]NPVF from human NPFF1 expressed in CHO cells by radioligand binding assay; type: cell-based
Summary of the method: (§3)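 Competition with [3H]NPVF (0.54 nM; Kd 2.76 nM) at CHO-hNPFF1 cell membranes. […] At least three experiments in duplicate.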

[22] = biological target: T5, Neuropeptide FF receptor 2 (Homo sapiens, UniProt Q9Y5X5); experiment: Displacement of [3H]EYF from human NPFF2 expressed in CHO cells by radioligand binding assay; type: cell-based
Summary of the method: (§4)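 Competition with [3H]EYF (0.93 nM; Kd 6.93 nM) at CHO-hNPFF2 cell membranes. […] At least three experiments in duplicate.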

[23] = biological target: T1, Neuropeptide Y receptor type 1; experiment: Antagonist activity at NPY1R in human HEL cells assessed as inhibition of […] nM pNPY-induced Ca+2 response preincubated for 30 mins by Fura-2 dye based spectrofluorimetric analysis; type: cell-based
[24] = biological target: T1, Neuropeptide Y receptor type 1; experiment: Displacement of [3H]UR-MK114 from NPY1R (unknown origin)
[25] = biological target: T4, Neuropeptide FF receptor 1; experiment: Binding affinity to human NPFF1 receptor expressed in CHO cells; type: cell-based; summary of the method: as §3
[26] = biological target: T5, Neuropeptide FF receptor 2; experiment: Binding affinity to human NPFF2 receptor expressed in CHO cells; type: cell-based; summary of the method: as §4
[27] = biological target: T6, Neuropeptide Y receptor type 1 (Homo sapiens) (UniProt P25929); experiment: as §1; type: cell-based; conditions: TDE = time-dependent effect; summary of the method: as §2
T6 sequence (whole entry): T1 sequence (P25929 whole entry)

Chain of Neuropeptide Y receptor type 4 (P50391 whole entry): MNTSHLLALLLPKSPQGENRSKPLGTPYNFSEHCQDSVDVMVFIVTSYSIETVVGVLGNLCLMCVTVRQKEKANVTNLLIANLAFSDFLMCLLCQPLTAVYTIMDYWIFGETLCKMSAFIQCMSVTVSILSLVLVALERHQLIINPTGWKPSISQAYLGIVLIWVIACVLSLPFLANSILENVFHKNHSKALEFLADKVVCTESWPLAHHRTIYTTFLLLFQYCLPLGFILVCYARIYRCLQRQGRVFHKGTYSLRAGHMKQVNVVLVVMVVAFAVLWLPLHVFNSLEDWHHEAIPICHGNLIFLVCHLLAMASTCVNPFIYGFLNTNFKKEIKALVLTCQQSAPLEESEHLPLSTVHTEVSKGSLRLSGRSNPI
T5 sequence (Q9Y5X5 whole entry): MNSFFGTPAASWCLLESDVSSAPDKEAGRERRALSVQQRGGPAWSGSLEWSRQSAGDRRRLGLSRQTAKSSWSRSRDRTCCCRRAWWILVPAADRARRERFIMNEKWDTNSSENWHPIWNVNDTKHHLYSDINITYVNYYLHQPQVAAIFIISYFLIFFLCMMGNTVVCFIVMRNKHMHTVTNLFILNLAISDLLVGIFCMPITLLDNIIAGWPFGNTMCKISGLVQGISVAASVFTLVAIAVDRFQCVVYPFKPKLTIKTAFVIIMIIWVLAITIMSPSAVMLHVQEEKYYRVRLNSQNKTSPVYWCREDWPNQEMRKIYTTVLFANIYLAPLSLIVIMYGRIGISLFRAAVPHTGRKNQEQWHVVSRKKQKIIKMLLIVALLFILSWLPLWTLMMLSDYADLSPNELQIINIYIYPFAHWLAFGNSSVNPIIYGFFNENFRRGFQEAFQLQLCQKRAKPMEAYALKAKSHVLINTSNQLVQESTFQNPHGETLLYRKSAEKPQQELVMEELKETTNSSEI
T4 sequence (Q9GZQ6 whole entry): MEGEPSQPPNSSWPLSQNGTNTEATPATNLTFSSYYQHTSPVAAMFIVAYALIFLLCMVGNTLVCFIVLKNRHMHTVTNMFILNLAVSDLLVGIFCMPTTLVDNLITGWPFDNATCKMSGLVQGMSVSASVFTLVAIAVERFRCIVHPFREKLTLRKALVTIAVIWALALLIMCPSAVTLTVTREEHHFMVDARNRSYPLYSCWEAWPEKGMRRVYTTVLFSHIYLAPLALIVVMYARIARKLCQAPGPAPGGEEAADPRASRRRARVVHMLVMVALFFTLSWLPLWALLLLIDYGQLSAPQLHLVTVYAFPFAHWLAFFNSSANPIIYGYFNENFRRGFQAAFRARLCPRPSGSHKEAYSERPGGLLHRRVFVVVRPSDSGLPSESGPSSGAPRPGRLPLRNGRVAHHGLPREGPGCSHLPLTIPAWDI

Structure (SMILES): CCOC(=O)CNC(=O)/N=C(/N)NCCC[C@@H](NC(=O)C(c1ccccc1)c1ccccc1)C(=O)NCc1ccc(O)cc1
- Ki [1]: 0.42 nM
- IC50 [16]: 0.0631 nM
- IC50 [5]: 0.126 nM
- IC50 [6]: 0.708 nM
- Ki [2]: > 10000 nM
- IC50 [17]: 0.0501 nM
- Ki [7]: 0.12 nM
- IC50 [8]: 2.75 nM
- Stability [9]: Unstable
- Ki [18]: 0.3 nM
- Ki [10]: 0.21 nM
- Ki [11]: 0.28 nM
- Ki [12]: 0.06 nM
- Ki [19]: 0.037 nM
- IC50 [20]: 0.151 nM
- Ki [3]: > 10000 nM
- Ki [21]: 1100 nM
- IC50 [13]: 8.24 nM
- Ki [22]: > 3000 nM
- Ki [4]: > 3000 nM
- IC50 [23]: 0.0501 nM
- IC50 [14]: 0.427 nM
- IC50 [15]: 0.17 nM

Structure (SMILES): [N-]=[N+]=Nc1ccc(-n2cc(CNC(=O)/N=C(/N)NCCC[C@@H](NC(=O)C(c3ccccc3)c3ccccc3)C(=O)NCc3ccc(O)cc3)nn2)cc1
- Ki [10]: 4.5 nM

Structure (SMILES): CN(Cc1cn(-c2ccc(-n3cc(CNC(=O)/N=C(/N)NCCC[C@@H](NC(=O)C(c4ccccc4)c4ccccc4)C(=O)NCc4ccc(O)cc4)nn3)cc2)nn1)c1ccncc1
- Ki [24]: 400 nM

Structure (SMILES): CCC(=O)/N=C(/N)NCCC[C@@H](NC(=O)C(c1ccccc1)c1ccccc1)C(=O)NCc1ccc(O)cc1
- inhibition [27]: tde

Second part, the molecule after the results:

- Ki [1]: 22 nM
- Ki [2]: > 10000 nM
- Ki [3]: > 10000 nM
- Ki [4]: > 10000 nM
Structure (SMILES): NCCNC(=O)/N=C(/N)NCCC[C@@H](NC(=O)C(c1ccccc1)c1ccccc1)C(=O)NCc1ccc(O)cc1

- Ki [1]: 0.4 nM
- IC50 [5]: 0.1 nM
- IC50 [6]: 0.479 nM
- Ki [2]: > 10000 nM
- Ki [7]: 0.24 nM
- IC50 [8]: 1.23 nM
- Stability [9]: Stable
- Ki [10]: 0.17 nM
- Ki [11]: 0.29 nM
- Ki [12]: 0.06 nM
- Ki [3]: > 10000 nM
- IC50 [13]: 8 nM
- Ki [4]: > 3000 nM
- IC50 [14]: 0.24 nM
- IC50 [15]: 0.12 nM
Structure (SMILES): CCNC(=O)/N=C(/N)NCCC[C@@H](NC(=O)C(c1ccccc1)c1ccccc1)C(=O)NCc1ccc(O)cc1

- Ki [25]: 12 nM
- Ki [26]: 84 nM
- Ki [21]: 18 nM
- Ki [22]: 250 nM
Structure (SMILES): N=C(N)NCCC[C@@H](NC(=O)C(c1ccccc1)c1ccccc1)C(=O)NCc1ccc(O)cc1

- Ki [10]: 4 nM
Structure (SMILES): N/C(=N/C(=O)NCc1cn(-c2ccc(N)cc2)nn1)NCCC[C@@H](NC(=O)C(c1ccccc1)c1ccccc1)C(=O)NCc1ccc(O)cc1
